# Results gathered from unrelated publications.
# Target: Myosin light chain kinase, smooth muscle (MYLK, Homo sapiens, UniProt Q15746)
SMILES,assay,setting,endpoint,result
CC(C)(C)c1cc(C=C(C#N)C#N)cc(Br)c1O,"enzyme activity, inhibitor",0.5 µM,remaining activity,90.6%
C#Cc1n[nH]c2c(-c3cn([C@@H](C)c4ccccn4)c(=O)[nH]c3=O)cc(F)cc12,"enzyme activity, inhibitor",0.1 µM,inhibition,1.4%
Cc1nn(C)cc1-c1nc2c(N3CCN(Cc4ccc(Cl)cc4)CC3)c(Cl)cnc2[nH]1,"binding, competition with immobilised ligand",1 µM,remaining binding,89%
Cn1cncc1[C@](O)(COc1ccc(C#N)cc1-c1ccc(OC(F)(F)F)cc1)c1ccc(C#N)cc1,"cell-free assay, competition with immobilised ligand",1 µM,remaining binding,88%
Nc1ncc(-c2nc(N3CCOCC3)nc(N3CCOCC3)n2)c(C(F)F)n1,"binding, competition with immobilised ligand",10 µM,remaining binding,78%
C#Cc1n[nH]c2c(-c3cn([C@@H](C)c4ccccc4)c(=O)[nH]c3=O)cc(F)cc12,"enzyme activity, inhibitor",0.1 µM,inhibition,-0.2%
COc1ncccc1-c1cnn2ccc(N3CCN(C(=O)OC(C)C)CC3)nc12,"binding, competition with immobilised ligand",1 µM,remaining binding,85%
O=c1[nH]c2ccccc2n1C1CCN(Cc2ccc(-c3[nH]c4cc5ncnc5cc4nc3-c3ccccc3)cc2)CC1,cell-free assay,0.5 µM,remaining signal,104%
Cn1cc(-c2cccc(N3CCc4c(sc5c4CC(C)(C)C5)C3=O)c2CO)cc(Nc2ccncn2)c1=O,"enzyme activity, inhibitor",1 µM,inhibition,-4%
